According to ChEMBL document CHEMBL2040716, “Discovery of a new antileishmanial hit in 8-nitroquinoline series” (Eur J Med Chem, 2012):

Legend:
Leishmania donovani [1] = test: Antileishmanial activity against Leishmania donovani MHOM/IN/00/DEVI promastigotes after 72 hrs by MTT assay; format: functional, organism-based
Outline: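 Late log-phase promastigotes in Schneider's medium with 20% FCS, 2 mM L-glutamine, penicillin/streptomycin, at 10^6 parasites/mL. Compounds in DMSO (final <0.5% v/v) over a concentration range, in duplicate, 72 h at 27 °C. MTT 0.5 mg/mL added for 6 h at 27 °C; pellet dissolved in DMSO; A570. IC50 by non-linear regression versus control; mean of two independent experiments.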

[2] = Cytotoxicity against mouse J774A1 cells after 72 hrs by MTT assay; format: cell-based, J774.A1
Outline: (§1)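 Cells plated in RPMI with 10% FBS, L-glutamine, penicillin/streptomycin at 37 °C, 6% CO2. After 24 h, a range of compound concentrations was added for 72 h. Wells checked for precipitate; MTT for 2 h at 37 °C; formazan dissolved in DMSO; A570 with 630 nm reference. Viability as % of untreated control; CC50 from dose-response curve, mean of two independent experiments.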

[3] = Cytotoxicity against human HepG2 cells after 72 hrs by MTT assay; format: cell-based; outline: as §1
[4] = Selectivity index, ratio of CC50 for mouse J774A1 cells to IC50 for Leishmania donovani MHOM/IN/00/DEVI promastigotes; format: functional, J774.A1
Outline: (§2)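 SI computed as CC50 (HepG2 or J774) divided by L. donovani promastigote IC50. Both values come from the MTT assays above, each the mean of two independent experiments.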

[5] = Selectivity index, ratio of CC50 for human HepG2 cells to IC50 for Leishmania donovani MHOM/IN/00/DEVI promastigotes; format: functional; outline: as §2
Leishmania infantum = test: Antileishmanial activity against Leishmania infantum MCAN/ES/98/LLM-877 promastigotes after 72 hrs by MTT assay; format: functional, organism-based; conditions: MCAN/ES/98/LLM-877, 72 h
Leishmania donovani [6] = test: Antileishmanial activity against Leishmania donovani MHOM/IN/00/DEVI amastigotes infected in mouse J774A.1 cells after 120 hrs by Giemsa staining-based microscopic analysis; conditions: J774.A1, 120 h
Toxoplasma gondii = test: Antitoxoplasmic activity against Toxoplasma gondii PRU tachyzoites infected in human HFF cells assessed as beta-galactosidase activity after 72 hrs by colorimetric assay; format: functional, cell-based
Outline: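 HFF monolayers grown to confluence (3.10^4 cells/well) in RPMI with 10% FCS at 37 °C, 6% CO2. Infected with 1 × 10^4 PRU-β-Gal tachyzoites for 3 h, then compounds (DMSO <0.5% v/v) added in triplicate for 72 h. 1 mM CPRG for 6 h; read at 570 and 630 nm, blanked on uninfected wells. IC50 by non-linear regression; mean of two experiments.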

| Structure (SMILES) | IC50 (Leishmania donovani [1]) | CC50 at 72 h [2] | CC50 at 72 h [3] | Ratio CC50/IC50 [4] | Ratio CC50/IC50 [5] | IC50 (Leishmania infantum) | IC50 (Leishmania donovani [6]) | IC50 (Toxoplasma gondii) |
| --- | --- | --- | --- | --- | --- | --- | --- | --- |
| O=Cc1ccc2ccccc2n1 | > 50 µM | 28.8 µM | > 100 µM | <0.58 | – | – | – | – |
| Cc1ccc2cc([N+](=O)[O-])ccc2n1 | > 50 µM | > 100 µM | > 100 µM | – | – | – | – | – |
| O=[N+]([O-])c1cccc2ncccc12 | > 50 µM | > 100 µM | > 100 µM | – | – | – | – | – |
| O=[N+]([O-])c1cccc2cccnc12 | > 50 µM | > 100 µM | > 100 µM | – | – | – | – | – |
| Cc1ccc2cccc([N+](=O)[O-])c2n1 | > 50 µM | > 100 µM | > 100 µM | – | – | – | – | – |
| Oc1ccc2ccccc2n1 | > 50 µM | > 100 µM | > 100 µM | – | – | – | – | – |
| O=Cc1ccc2c([N+](=O)[O-])cccc2n1 | > 50 µM | 22.8 µM | 92 µM | <0.46 | <1.8 | – | – | – |
| Clc1ccc2ccccc2n1 | > 50 µM | > 100 µM | > 100 µM | – | – | – | – | – |
| O=[N+]([O-])c1cccc2nc(Cl)ccc12 | > 50 µM | > 100 µM | > 100 µM | – | – | – | – | – |
| O=[N+]([O-])c1cccc2nc(O)ccc12 | > 50 µM | > 100 µM | > 100 µM | – | – | – | – | – |
| O=[N+]([O-])c1ccc2nc(O)ccc2c1 | > 50 µM | 83.7 µM | > 100 µM | <1.7 | – | – | – | – |
| C[C@@H]1[C@H](O)[C@@H](C)/C=C/C=C/C=C/C=C/C=C/C=C/C=C/[C@H](O[C@@H]2O[C@H](C)[C@@H](O)[C@H](N)[C@@H]2O)C[C@@H]2O[C@](O)(C[C@@H](O)C[C@@H](O)[C@H](O)CC[C@@H](O)C[C@@H](O)CC(=O)O[C@H]1C)C[C@H](O)[C@H]2C(=O)O [AMPHOTERICIN B] | 0.1 µM | 3.1 µM | – | – | – | 0.05 µM | – | – |
| COc1cccc2c1C(=O)c1c(O)c3c(c(O)c1C2=O)C[C@@](O)(C(=O)CO)C[C@@H]3O[C@H]1C[C@H](N)[C@H](O)[C@H](C)O1 [DOXORUBICIN] | – | 0.02 µM | – | – | – | – | – | – |
| CCCCCCCCCCCCCCCCOP(=O)([O-])OCC[N+](C)(C)C [MILTEFOSINE] | – | 94.6 µM | 50.3 µM | – | – | 11.6 µM | 6.8 µM | – |
| N=C(N)c1ccc(OCCCCCOc2ccc(C(=N)N)cc2)cc1 [PENTAMIDINE] | 6 µM | 1 µM | 2.3 µM | 0.17 | 0.38 | 8.2 µM | > 20 µM | – |
| CCc1nc(N)nc(N)c1-c1ccc(Cl)cc1 [PYRIMETHAMINE] | – | – | – | – | – | – | – | 0.8 µM |
| Cc1ccc2ccccc2n1 [QUINALDINE] | > 50 µM | > 100 µM | > 100 µM | – | – | – | – | – |
| c1ccc2ncccc2c1 [QUINOLINE] | > 50 µM | > 100 µM | > 100 µM | – | – | – | – | – |
